# Measurements as given in ChEMBL document CHEMBL3351258, “An amidation/cyclization approach to the synthesis of N-hydroxyquinolinones and their biological evaluation as potential anti-plasmodial, anti-bacterial, and iron(II)-chelating agents” (Bioorg Med Chem Lett, 2015).
# The source made the active and inactive calls. The calls are words filed in the database; no cut-off is given here.
# Tests used:
# Plasmodium falciparum [1] = experiment: Antiplasmodial activity against Plasmodium falciparum 3D7 incubated for 36 to 42 hrs by Giemsa staining method; format: functional, organism-based
# Summary of the method: (§1)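 In vitro maturation assay on the chloroquine-sensitive P. falciparum 3D7 strain.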
# Staphylococcus aureus [2] = experiment: Antibacterial activity against Staphylococcus aureus ATCC 25923 incubated for 18 to 24 hrs followed by addition incubation for 18 to 24 hrs on MHA plates; format: functional
# Summary of the method: (§2)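 Read-out is the minimum bactericidal concentration (MBC), determined separately against Escherichia coli and Staphylococcus aureus.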
# Escherichia coli [3] = experiment: Antibacterial activity against Escherichia coli ATCC 25922 incubated for 18 to 24 hrs followed by addition incubation for 18 to 24 hrs on MHA plates; format: functional; summary of the method: as §2
# Staphylococcus aureus [4] = experiment: Antibacterial activity against Staphylococcus aureus ATCC 25923 up to 1024 ug/ml incubated for 18 to 24 hrs followed by addition incubation for 18 to 24 hrs on MHA plates; format: functional, organism-based; summary of the method: as §2
# Escherichia coli [5] = experiment: Antibacterial activity against Escherichia coli ATCC 25922 up to 1024 ug/ml incubated for 18 to 24 hrs followed by addition incubation for 18 to 24 hrs on MHA plates; format: functional, organism-based; summary of the method: as §2
# [6] = Iron chelation activity assessed as drug level causing 50% iron chelation at 20 to 500 ug/ml using FeCl2 and ferrozine; format: physicochemical; conditions: for EC50: read-out: Activity
# Summary of the method: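 The value is the concentration giving 50% chelation ability (50% CA), reported in mM.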
# Plasmodium falciparum [7] = experiment: Antiplasmodial activity against Plasmodium falciparum 3D7 up to 5092 ug/ml incubated for 36 to 42 hrs by Giemsa staining method; format: functional, organism-based; conditions: in the assay text read “5092 ng/ml” for “5092 ug/ml”; summary of the method: as §1
# [8] = Iron chelation activity at 500 ug/ml using FeCl2 and ferrozine; format: physicochemical
# [9] = Plasmodium falciparum, 3D7, read-out: IC50
Compound,IC50 (Plasmodium falciparum [1]; [9]) [µM],MBC (Staphylococcus aureus [2]),MBC (Escherichia coli [3]),Activity (Staphylococcus aureus [4]),Activity (Escherichia coli [5]),EC50 [6] [µM],IC50 (Plasmodium falciparum [1]),Activity (Plasmodium falciparum [7]),Activity [6],Activity [8]
O=c1c(-c2cccc3ccccc23)cc2cc(O)ccc2n1O,2.5,inactive,3.4 mM,inactive,,,,,,
Cc1ccccc1-c1cc2ccccc2n(O)c1=O,3,4.1 mM,inactive,,inactive,,,,,
COc1ccc2c(c1)cc(-c1cccc3ccccc13)c(=O)n2O,1.3,inactive,inactive,inactive,inactive,250,,,,
Cc1ccccc1-c1cc2cc(F)ccc2n(O)c1=O,4.8,inactive,inactive,inactive,inactive,290,,,,
O=c1c(-c2cccc3ccccc23)cc2ccccc2n1O,2.6,inactive,inactive,inactive,inactive,,,,,
COc1ccccc1-c1cc2ccccc2n(O)c1=O,7.6,3.8 mM,1.9 mM,,,,,,,
Cc1ccccc1-c1cc2cc(O)ccc2n(O)c1=O,3.5,3.8 mM,1.9 mM,,,,,,,
O=c1c(-c2ccccc2C(F)(F)F)cc2ccccc2n1O,5.9,3.4 mM,inactive,,inactive,,,,,
COc1ccc2c(c1)cc(-c1ccccc1C)c(=O)n2O,1.3,3.6 mM,inactive,,inactive,280,,,,
O=c1c(-c2cccc3ccccc23)cc2cc3c(cc2n1O)OCO3,4.2,inactive,inactive,inactive,inactive,,,,,
Cc1ccccc1-c1cc2c(F)cccc2n(O)c1=O,5,inactive,inactive,inactive,inactive,280,,,,
O=c1c(-c2ccccc2)cc2ccccc2n1O,14,inactive,inactive,inactive,inactive,,,,,
O=c1c(-c2ccccc2)c(O)c2ccccc2n1O,,inactive,4 mM,inactive,,,Not Active,inactive,,
Cc1ccccc1-c1cc2cc3c(cc2n(O)c1=O)OCO3,4.6,inactive,inactive,inactive,inactive,,,,,
Cc1ccccc1-c1cc2c3c(ccc2n(O)c1=O)OCO3,3.6,inactive,inactive,inactive,inactive,,,,,
O=c1c(-c2ccccc2C(F)(F)F)c(O)c2ccccc2n1O,,inactive,inactive,inactive,inactive,,Not Active,inactive,,
O=c1c(-c2ccc3ccccc3c2)cc2ccccc2n1O,2.9,3.6 mM,inactive,,inactive,,,,,
O=c1c(-c2cccc3ccccc23)c(O)c2ccccc2n1O,,1.7 mM,inactive,,inactive,280,Not Active,inactive,,
O=c1c(-c2cccc3ccccc23)cc2c(F)cccc2n1O,1.4,inactive,inactive,inactive,inactive,240,,,,
O=c1[nH]c2ccccc2cc1-c1cccc2ccccc12,,inactive,inactive,inactive,inactive,,Not Active,inactive,Not Active,Not Active
COc1ccccc1-c1c(O)c2ccccc2n(O)c1=O,,inactive,inactive,inactive,inactive,,Not Active,inactive,,
Cc1ccccc1-c1c(O)c2ccccc2n(O)c1=O,,inactive,inactive,inactive,inactive,,Not Active,inactive,,
COc1cc2cc(-c3ccccc3C)c(=O)n(O)c2cc1OC,5.5,inactive,inactive,inactive,inactive,,,,,
O=c1c(-c2cccc3ccccc23)cc2cc(F)ccc2n1O,1.1,inactive,inactive,inactive,inactive,240,,,,
O=c1c(-c2ccc3ccccc3c2)c(O)c2ccccc2n1O,,inactive,inactive,inactive,inactive,,Not Active,inactive,,
O=c1c(-c2cccc3ccccc23)cc2c3c(ccc2n1O)OCO3,1.9,3.1 mM,inactive,,inactive,,,,,
COc1cc2cc(-c3cccc4ccccc34)c(=O)n(O)c2cc1OC,5,inactive,inactive,inactive,inactive,,,,,
C=C[C@]1(C)C[C@H](C)C[C@H](C)[C@H]1c1c(O)ccn(O)c1=O,0.8,,,,,,,,,
